{"source": "ChEMBL document CHEMBL4819027", "about": "“Design, synthesis and biological evaluation of novel 2-(4-(1H-indazol-6-yl)-1H-pyrazol-1-yl)acetamide derivatives as potent VEGFR-2 inhibitors” (Eur J Med Chem, 2021)", "key": {"[1]": {"tested_on": "HT-29", "assay": "Antiproliferative activity against human HT-29 cells assessed as cell growth inhibition after 72 hrs by MTT assay", "assay_type": "functional, cell-based", "conditions": "HT-29, 72 h", "outline": "(§1)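 Log-phase cells were seeded at 5 × 10³ per well and attached 24 h. HT-29 and GES-1 were grown in DMEM-based medium, A549/HepG2/HGC-27 in RPMI-1640, HUVEC in ECM with ECGS; all media had 10% FBS. Cells were exposed to graded compound concentrations for 72 h at 37 °C. MTT (5 mg/mL stock) was added for 4 h, formazan dissolved in DMSO, and A490 read. IC50 was obtained by nonlinear sigmoidal regression; mean ± S.E. of three experiments.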"}, "[2]": {"tested_on": "A549", "assay": "Antiproliferative activity against human A549 cells assessed as cell growth inhibition after 72 hrs by MTT assay", "assay_type": "functional, cell-based", "conditions": "A549, 72 h", "outline": "as §1"}, "[3]": {"tested_on": "HUVEC", "assay": "Cytotoxicity against human HUVEC cells assessed as inhibition of cell growth incubated for 72 hrs by MTT assay", "assay_type": "cell-based", "outline": "as §1"}, "[4]": {"tested_on": "GES1", "assay": "Cytotoxicity against human GES-1 cells assessed as inhibition of cell growth incubated for 72 hrs by MTT assay", "assay_type": "cell-based", "conditions": "GES1, 72 h", "outline": "as §1"}, "[5]": {"tested_on": "HGC-27", "assay": "Inhibition of cell migration at human HGC-27 cells in 0.1 to 1 uM measured up to 24 hrs by microscopic based wound healing assay", "assay_type": "functional", "conditions": "dose 0.1-1 µM, time hrs <=24, TDE = time-dependent effect", "outline": "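HGC-27 grown to 80–90% confluence in 6-well plates, serum-starved 12 h, scratched with 200 µL tip (~1 mm lane). Washed, then given complete medium alone or with compound (0.1, 0.5, 1 µM) or sorafenib positive control. Imaged by inverted microscope at 0, 6 and 24 h; relative scratch closure quantified; mean ± SD, three independent experiments.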"}, "[6]": {"tested_on": "HGC-27", "assay": "Antiinvasive activity against human HGC-27 cells assessed as reduction in cell invasion at 0.1 to 1 measured after 24 hrs by transwell invasion assay", "assay_type": "functional, cell-based", "outline": "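Transwell inserts (12 μm pore) were precoated with Matrigel. HGC-27 cells at 5 × 10⁵ cells/mL were placed in the upper well in serum-free medium with compound (0.1, 0.5, 1 μM). The lower chamber held RPMI-1640 with 10% FBS. After 24 h at 37 °C, invaded cells were methanol-fixed and stained with 0.1% crystal violet. Cells were counted in three random fields; three independent experiments, mean ± SD.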"}, "[7]": {"tested_on": "HGC-27", "assay": "Induction of apoptosis in human HGC-27 cells assessed as viable cells level at 0.5 uM incubated for 24 hrs by propidium iode and annexin V-FITC staining based flow cytometry (reference value: 96.0%)", "assay_type": "functional", "outline": "(§2)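 HGC-27 cells (1.0 × 10⁶ per 60 mm dish) were treated 24 h with 0.1% DMSO or compound (0.1, 0.5, 1 μM). Cells were stained with Annexin V-FITC in HEPES/NaCl/CaCl₂ binding buffer (pH 7.4) for 15 min at room temperature, then with PI for 10 min. About 10 000 events were acquired by flow cytometry to give viable, early apoptotic, late apoptotic and necrotic fractions.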"}, "[8]": {"tested_on": "HGC-27", "assay": "Induction of apoptosis in human HGC-27 cells assessed as early apoptotic cells level at 1 uM incubated for 24 hrs by propidium iode and annexin V-FITC staining based flow cytometry (reference value: 1.48%)", "assay_type": "functional", "outline": "as §2"}, "[9]": {"tested_on": "HGC-27", "assay": "Induction of apoptosis in human HGC-27 cells assessed as early apoptotic cells level at 0.5 uM incubated for 24 hrs by propidium iode and annexin V-FITC staining based flow cytometry (reference value: 1.48%)", "assay_type": "functional", "outline": "as §2"}, "[10]": {"tested_on": "HGC-27", "assay": "Induction of apoptosis in human HGC-27 cells assessed as late apoptotic cells level at 0.1 uM incubated for 24 hrs by propidium iode and annexin V-FITC staining based flow cytometry (reference value: 0.86%)", "assay_type": "functional", "outline": "as §2"}, "[11]": {"tested_on": "HGC-27", "assay": "Induction of apoptosis in human HGC-27 cells assessed as necrotic cells level at 1 uM incubated for 24 hrs by propidium iode and annexin V-FITC staining based flow cytometry (reference value: 1.64%)", "assay_type": "functional", "outline": "as §2"}, "[12]": {"tested_on": "HGC-27", "assay": "Induction of apoptosis in human HGC-27 cells assessed as necrotic cells level at 0.5 uM incubated for 24 hrs by propidium iode and annexin V-FITC staining based flow cytometry (reference value: 1.64%)", "assay_type": "functional", "outline": "as §2"}, "[13]": {"tested_on": "HGC-27", "assay": "Induction of apoptosis in human HGC-27 cells assessed as late apoptotic cells level incubated for 24 hrs by propidium iode and annexin V-FITC staining based flow cytometry", "assay_type": "functional, cell-based", "conditions": "dose 0.1-1 µM", "outline": "as §2"}, "[14]": {"tested_on": "HGC-27", "assay": "Induction of intracellular ROS generation in human HGC-27cells incubated for 24 hrs by DCFH-DA staining-based flow cytometric analysis", "assay_type": "functional, cell-based", "conditions": "dose 0.1-1 µM", "outline": "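HGC-27 cells (5.0 × 10⁵ per well) were treated 24 h with compound (0.1, 0.5, 1 μM) or 0.1% DMSO. Harvested cells were loaded with 10 μM DCFH-DA in PBS for 20 min at 37 °C. Green fluorescence intensity was measured by flow cytometry.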"}, "[15]": {"target": "T1, Vascular endothelial growth factor receptor 2 (Homo sapiens, UniProt P35968)", "T1 sequence (P35968 whole entry)": "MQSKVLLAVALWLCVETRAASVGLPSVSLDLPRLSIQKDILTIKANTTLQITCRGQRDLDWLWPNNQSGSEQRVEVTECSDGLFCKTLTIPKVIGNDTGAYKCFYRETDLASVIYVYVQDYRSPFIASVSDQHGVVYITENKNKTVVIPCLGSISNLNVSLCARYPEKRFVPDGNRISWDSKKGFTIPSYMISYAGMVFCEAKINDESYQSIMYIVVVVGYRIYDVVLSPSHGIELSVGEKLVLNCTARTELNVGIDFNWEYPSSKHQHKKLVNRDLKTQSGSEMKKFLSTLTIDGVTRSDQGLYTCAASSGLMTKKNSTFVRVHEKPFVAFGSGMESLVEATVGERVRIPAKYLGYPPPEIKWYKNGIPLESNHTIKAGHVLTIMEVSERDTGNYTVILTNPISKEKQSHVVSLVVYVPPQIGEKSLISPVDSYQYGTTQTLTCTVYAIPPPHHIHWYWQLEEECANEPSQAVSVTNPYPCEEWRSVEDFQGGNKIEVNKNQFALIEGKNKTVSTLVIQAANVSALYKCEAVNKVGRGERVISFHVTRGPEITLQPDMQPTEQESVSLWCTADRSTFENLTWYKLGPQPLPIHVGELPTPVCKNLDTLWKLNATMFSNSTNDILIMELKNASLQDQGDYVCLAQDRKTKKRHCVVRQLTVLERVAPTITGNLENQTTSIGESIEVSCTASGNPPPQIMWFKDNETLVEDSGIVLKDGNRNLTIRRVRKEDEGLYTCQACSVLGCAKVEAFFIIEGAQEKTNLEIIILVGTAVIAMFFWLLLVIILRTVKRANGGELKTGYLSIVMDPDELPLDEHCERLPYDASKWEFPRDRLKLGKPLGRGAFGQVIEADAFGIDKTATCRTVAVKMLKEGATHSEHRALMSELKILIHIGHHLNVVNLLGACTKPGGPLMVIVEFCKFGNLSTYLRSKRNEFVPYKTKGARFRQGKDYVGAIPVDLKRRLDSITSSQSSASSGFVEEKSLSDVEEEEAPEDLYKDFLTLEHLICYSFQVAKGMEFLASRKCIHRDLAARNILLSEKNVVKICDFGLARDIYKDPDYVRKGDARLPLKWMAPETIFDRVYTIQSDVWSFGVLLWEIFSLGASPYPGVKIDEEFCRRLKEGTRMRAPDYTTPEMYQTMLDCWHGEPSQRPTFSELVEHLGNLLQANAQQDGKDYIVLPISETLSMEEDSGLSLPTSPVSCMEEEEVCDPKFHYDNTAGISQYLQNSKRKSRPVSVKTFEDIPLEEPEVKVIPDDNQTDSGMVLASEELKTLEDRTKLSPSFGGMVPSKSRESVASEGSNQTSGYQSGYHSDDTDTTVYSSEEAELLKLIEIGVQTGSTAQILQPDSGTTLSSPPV", "assay": "Inhibition of VEGFR2 in human HGC-27 cells assessed as downregulation of PI3K phosphorylation at Tyr607 at 0.1 to 1 uM after 24 hrs by Westernblot analysis", "assay_type": "cell-based", "conditions": "dose 0.1-1 µM", "outline": "(§3)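 HGC-27 cells (1.0 × 10⁶ per 60 mm dish) were treated 24 h with 0.1% DMSO or compound (0.1, 0.5, 1 μM). RIPA lysates with phosphatase inhibitor were quantified by BCA and resolved on 8–12% SDS-PAGE onto nitrocellulose. Blots were probed for p-VEGFR-2 (Tyr1175), p-PI3K (Tyr607), p-AKT (Thr308) and p-mTOR (Ser2448), with ECL detection and densitometry; mean ± SEM.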"}, "[16]": {"tested_on": "HUVEC", "assay": "Antiangiogenic activity against HUVEC cells assessed as reduction in VEGF-induced tube formation tube formation incubated for 12 hrs by matrigel-based assay", "assay_type": "functional, cell-based", "conditions": "Homo sapiens", "outline": "(§4)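 HUVECs at 4 × 10⁵ cells/mL seeded on Matrigel that had been polymerized 1 h at 37 °C. Cells were stimulated with 20 ng/mL VEGF and treated with compound (1, 2.5, 5 and 10 μM) or 0.1% DMSO vehicle for 12 h at 37 °C. Tubes were imaged by inverted microscopy. Tube length, surface area and branch points were quantified as pixel area.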"}, "[17]": {"tested_on": "HUVEC", "assay": "Antiangiogenic activity against HUVEC cells assessed as reduction in VEGF-induced tube length at 1 to 10 uM incubated for 12 hrs by matrigel-based assay", "assay_type": "functional, cell-based", "conditions": "Homo sapiens, dose 1-10 µM", "outline": "as §4"}, "[18]": {"tested_on": "HUVEC", "assay": "Antiangiogenic activity against HUVEC cells assessed as reduction in VEGF-induced tube surface area at 1 to 10 uM incubated for 12 hrs by matrigel-based assay", "assay_type": "functional, cell-based", "conditions": "Homo sapiens, dose 1-10 µM", "outline": "as §4"}, "[19]": {"target": "T1, Vascular endothelial growth factor receptor 2", "assay": "Inhibition of VEGFR2-mediated angiogenesis in HUVEC cells assessed as reduction of phosphorylation of VEGFR-2 after 24 hrs by Westernblot analysis relative to control", "assay_type": "cell-based", "conditions": "dose 1-10 µM", "outline": "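HUVECs seeded at 1.0×10^6 cells/dish in ECM with 1% ECGS, 10% FBS; treated 24 h with test compound (1, 5, 10 µM), 0.1% DMSO vehicle or 10 µM sorafenib. Lysed in RIPA with PMSF and phosphatase inhibitor; 8–12% SDS-PAGE, nitrocellulose, milk block, CST primaries overnight 4 °C, HRP secondaries, ECL; p-VEGFR-2 (Tyr1175) densitometry; at least triplicate.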"}, "[20]": {"target": "T1, Vascular endothelial growth factor receptor 2", "assay": "Inhibition of VEGFR2 in human HGC-27 cells assessed as downregulation of VEGFR2 phosphorylation at Tyr1175 at 0.1 to 1 uM after 24 hrs by Westernblot analysis", "assay_type": "cell-based", "conditions": "dose 0.1-1 µM", "outline": "as §3"}}, "note": "The source made the active and inactive calls. The rule behind the calls is not given here."}
{"smiles": "CC(=O)Nc1n[nH]c2cc(-c3cnn(CC(=O)Nc4ccc(C)c(C(F)(F)F)c4)c3)ccc12", "values": [{"measurement": "IC50", "setting": "[1]", "value": 2.97, "unit": "µM"}, {"measurement": "IC50", "setting": "[2]", "value": 4.31, "unit": "µM"}, {"measurement": "IC50", "setting": "[3]", "value": 7.15, "unit": "µM"}, {"measurement": "IC50", "setting": "[4]", "value": 187, "unit": "µM"}, {"measurement": "inhibition", "setting": "[5]", "value": "Tde"}, {"measurement": "inhibition", "setting": "[6]", "value": "Dose-Dependent Effect"}, {"measurement": "Activity", "setting": "[7]", "value": 69.7, "unit": "%"}, {"measurement": "Activity", "setting": "[8]", "value": 11.8, "unit": "%"}, {"measurement": "Activity", "setting": "[9]", "value": 8.35, "unit": "%"}, {"measurement": "Activity", "setting": "[10]", "value": 2.67, "unit": "%"}, {"measurement": "Activity", "setting": "[11]", "value": 9.59, "unit": "%"}, {"measurement": "Activity", "setting": "[12]", "value": 10.8, "unit": "%"}, {"measurement": "Activity", "setting": "[13]", "value": "Dose-Dependent Effect"}, {"measurement": "Activity", "setting": "[14]", "value": "Dose-Dependent Effect"}, {"measurement": "inhibition", "setting": "[15]", "value": "Active"}, {"measurement": "inhibition", "setting": "[16]", "value": "Dose-Dependent Effect"}, {"measurement": "Activity", "setting": "[17]", "value": "Active"}, {"measurement": "Activity", "setting": "[18]", "value": "Active"}, {"measurement": "inhibition", "setting": "[19]", "value": "Dose-Dependent Effect"}, {"measurement": "inhibition", "setting": "[20]", "value": "Active"}]}
